# Screening data from PubChem.
# DAGLB inh: blocks human DAGLB lipase activity; inhibition, % at 5.17 µM; Q8NCG7; hit rate 0.059% among 340,000; HEK293T DAGLB membrane lysate, EnzChek fluorogenic substrate; in the data active means inhibition above about 34%
# Target sequence (Q8NCG7 whole entry, looked up): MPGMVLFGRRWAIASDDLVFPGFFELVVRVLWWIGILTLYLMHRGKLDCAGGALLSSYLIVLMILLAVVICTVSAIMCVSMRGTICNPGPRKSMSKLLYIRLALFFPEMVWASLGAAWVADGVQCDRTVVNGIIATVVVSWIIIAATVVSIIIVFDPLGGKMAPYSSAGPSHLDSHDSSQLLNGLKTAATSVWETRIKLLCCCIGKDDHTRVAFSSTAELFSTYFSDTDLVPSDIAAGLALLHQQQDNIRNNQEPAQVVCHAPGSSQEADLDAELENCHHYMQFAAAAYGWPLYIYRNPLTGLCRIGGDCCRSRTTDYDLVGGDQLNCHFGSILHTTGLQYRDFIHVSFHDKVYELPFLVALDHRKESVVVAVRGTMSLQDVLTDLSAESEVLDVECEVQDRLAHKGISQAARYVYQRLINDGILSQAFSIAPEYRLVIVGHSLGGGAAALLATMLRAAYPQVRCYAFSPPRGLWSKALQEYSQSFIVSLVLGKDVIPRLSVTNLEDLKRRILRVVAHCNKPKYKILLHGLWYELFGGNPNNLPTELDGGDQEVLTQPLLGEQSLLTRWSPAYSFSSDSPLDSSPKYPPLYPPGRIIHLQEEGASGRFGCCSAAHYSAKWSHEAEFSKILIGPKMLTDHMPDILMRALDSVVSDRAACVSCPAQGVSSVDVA
# bovine MsrA act: bovine methionine sulfoxide reductase A activation | activation, % at 10.6 µM | purified bovine MsrA, absorbance read-out | hit rate 0.3% among 360,000; in the data active means activation above about 7.5%
# MT1-MMP act inh: inhibitors of human MT1-MMP activation | P50281 | HT1080 RFP-PRO-GFP cells, GFP/RFP ratio fluorescence, overnight; percent of plate control window, DMSO zero | GFP/RFP ratio change, % at 20 µM | hit rate 0.061% among 360,000 | AID 651647;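 active means GFP/RFP ratio change of at least 30% with cell ATP level not reduced by more than half and red fluorescence within 50% of control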
#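 Test system: HT1080 RFP-PRO-GFP cells; Benchmarks: DMSO and RFP-L50D-GFP cell wells; Timing: cells overnight before dosing, compound overnight, 37 °C, 5% CO2; Compound: one 20 µM compound dose with 1% DMSO; Read-out: GFP/RFP fluorescence ratio.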
# SKN-1 inh: C. elegans SKN-1 inhibition. hit rate 0.49% among 360,000. inhibition, % at 21.8 µM. C. elegans VP596 Pgst-4::GFP/RFP ratio, acrylamide-induced, 24 h;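 active means interference check ratio from 0.5 to 1.5 plus GFP to RFP signal ratio inhibition reaching or exceeding a fixed threshold, cut at about 30% in these data, passing the limit was not always enough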
# beta cell repl: induces beta-cell replication in MIN6 cells; proliferation, % at 10 µM; MIN6 cells proliferation, ATPlite luminescence, 48 h; cells starved in 0.2% serum; 100% = growth in 10% serum; hit rate 0.29% among 330,000; AID 2380;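 active means compounds whose signal lies at least 3.5 SD above the mean of all wells on their plate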
# MsrA inhibitor: inhibitors of bovine MsrA | hit rate 0.75% among 360,000 | inhibition, % at 15.5 µM | purified bovine MsrA, absorbance read-out | AID 651718
# MsrA conf: bovine MsrA inhibition, confirmed; shares compounds with MsrA inhibitor; purified bovine MsrA, absorbance read-out; inhibition, % at 15.5 µM; hit rate 41% among 2,300;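 further: coupled to thioredoxin reductase with NADPH and selenocystamine and DMSO as substrate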
# Numbers stand for hits; - = inactive; . = no result given. An excerpt weighted towards active compounds, which were near 1.8% of everything screened. Unless noted, no stated cut-off is given here; in the data, active means inhibition above about 4.5%; inactive means the rest.
SMILES,DAGLB inh,bovine MsrA act,MT1-MMP act inh,SKN-1 inh,beta cell repl,MsrA inhibitor,MsrA conf
S=c1nc(-c2ccccc2Cl)n(Cc2cccnc2)c2c1CCCC2,-,-,-,-,-,5.9,4.7
CC(C)(C)NS(=O)(=O)c1ccc(CCC(=O)N2CCOCC2)cc1,-,-,-,-,-,-,.
C(=N\Nc1ccccn1)/c1cccnc1,-,-,-,-,-,5.6,-
OC(c1ccc(Cl)c(F)c1)c1ncc(-c2ccc(F)cc2)[nH]1 (stereo not drawn),.,-,-,-,.,-,.
O=C(NCC(=O)N1CCC2(CC1)NCCc1[nH]cnc12)c1cccc(Cl)c1,-,-,-,-,-,-,.
Cc1cc(/C=C(\C#N)C(=O)N2CCCCC2)cc(C)c1O,-,-,-,-,-,4.8,-
COc1ccc(-c2nnc(-c3cccs3)o2)cc1OC,-,-,-,-,-,5.3,-
O=C(/C=C/c1cccs1)Nc1scc(-c2ccccc2)c1C(=O)O,-,-,-,-,.,11.3,5.6
Fc1ccc(-c2cc(-c3cccs3)cc(-c3ccccc3)n2)cc1,-,-,-,-,-,-,.
CC1CCN(S(=O)(=O)c2ccc(C(=O)Nc3nnc(-c4ccco4)o3)cc2)CC1,-,-,-,-,-,-,.
O=C(/C=C/c1cccs1)Nc1nncs1,-,-,-,-,-,5.9,-
CCCCCCCCN1C(=O)[C@@H](CC(=O)NCc2cccc(C(F)(F)F)c2)C[C@@]2(C(=O)OC)C1=C[C@H](C(C)(C)C)O[C@@H]2C,.,.,.,.,.,-,.
COc1ccccc1CCn1cnc(-c2ccc(F)cc2)c1C(C)C,.,.,.,.,.,-,.
CN(/N=C/c1cc(Br)cc(Br)c1O)c1cccc(C(F)(F)F)n1,-,-,-,-,-,5.8,-
COc1ccc(C(=O)N/C(=C\c2cn(C)c3ccccc23)C(=O)NCCCN2CCOCC2)cc1OC,-,-,-,-,-,5.7,-
CCn1c(SCC(=O)O)nnc1-c1cc2c(C)nn(-c3ccccc3)c2s1,-,-,-,-,-,-,.
Cc1cc(N/N=C/c2ccc(O)cc2O)nc(-n2nc(C)cc2C)n1,-,-,-,-,.,4.8,-
CC(=O)NCCC1CCN(C(=O)c2cc(COc3ccc(C)nc3)on2)CC1,-,-,-,-,-,-,.
CCn1cc(/C=C(\NC(=O)c2ccc(OC)c(OC)c2)C(=O)NCCCO)c2ccccc21,-,-,-,-,-,5.8,-
O=C(NCC1CCCO1)c1cccc(Oc2ccc([N+](=O)[O-])cc2)c1 (stereo not drawn),-,-,-,-,-,-,.
O=C(O)c1ccc(NC2=C/C(=N/S(=O)(=O)c3cccs3)c3ccccc3C2=O)cc1,-,-,-,-,.,62,66
CCOC(=O)c1ccc(CN2C(=O)c3ccccc3S2(=O)=O)cc1,-,-,-,-,-,-,.
COC(=O)[C@]12C[C@H](CC(=O)NCc3cccs3)C(=O)N(Cc3ccc4c(c3)OCO4)C1=C[C@H](COCc1ccccc1)O[C@@H]2C,.,.,.,.,.,-,.
CN(C)c1ccc(/C=C(\NC(=O)c2ccccc2)C(=O)NCCN2CCOCC2)cc1,-,-,-,-,-,5.3,-
CCOC(=O)C(C)Sc1nc2c(c(=O)[nH]c(=O)n2C)n1CCc1ccccc1 (stereo not drawn),-,-,-,-,-,-,.
SMILES,DAGLB inh,bovine MsrA act,MT1-MMP act inh,SKN-1 inh,beta cell repl,MsrA inhibitor,MsrA conf
Cc1cccc(NC2=C/C(=N/S(=O)(=O)c3cccs3)c3ccccc3C2=O)c1,-,-,-,-,.,-,.
O=C(Nc1sc2c(c1C(=O)O)CCCCC2)c1ccco1,-,-,-,-,-,6.0,-
C=CCCC1CN(Cc2ccc(OC)cc2)S(=O)(=O)c2c(Oc3ccc(C)cc3)cccc2O1 (stereo not drawn),.,.,.,.,.,-,.
CCCCNCc1cc(OCC)c(OCC)cc1Br,.,-,-,-,-,-,.
COc1cccc(C2NC(=S)N(Cc3ccccc3)C(C)=C2C(C)=O)c1 (stereo not drawn),.,.,.,.,.,-,.
O=C(O)c1cc(N/N=C/C=C/c2ccccc2)ccc1Cl,-,-,-,-,-,5.1,-
Cn1cnc([N+](=O)[O-])c1Sc1nc(N)nc2c1ncn2C1CC(O)C(CO)O1 (stereo not drawn),-,-,-,-,.,5.5,-
COC(=O)[C@]12C[C@H](CC(=O)NCC3CCCCC3)C(=O)N(CCC3=CCCCC3)C1=C[C@H](C(C)(C)C)O[C@@H]2C,.,.,.,.,.,-,.
Cc1c(C(=O)N(C)C)sc2nc(-c3ccccn3)[nH]c(=O)c12,-,-,-,-,-,5.8,-
O=C1NC(=Nc2ccc(O)cc2)S/C1=C/c1ccco1,-,-,-,-,-,4.7,4.7
Cc1ccccc1-c1n[nH]c(=S)n1/N=C/C=C/c1ccco1,-,-,-,-,-,4.7,-
Cc1ccccc1S(=O)(=O)N(C)C[C@H]1OCc2cnnn2CCCC(=O)N([C@H](C)CO)C[C@@H]1C,.,.,.,.,.,-,.
CCCC(=O)OC[C@H]1CN(C2CCCC2)S(=O)(=O)c2c(Oc3ccccc3)cccc2O1,.,.,.,.,.,-,.
CSCc1c(C(=O)N2CCCc3ccccc32)oc2ccccc12,-,-,-,-,-,8.4,-
CCC(=O)Oc1c(C(=O)CC)cc2c(C)cc(=O)oc2c1C,-,-,.,-,-,-,.
COc1ccc(C(=O)NCC(=O)N/N=C/C(C)=C/c2ccco2)cc1OC,-,-,-,-,-,6.6,-
Nc1ncc([N+](=O)[O-])cc1Br,-,-,-,-,-,5.4,-
Cc1cc(NC(=O)CN2CCC(n3nnc4cc(C(F)(F)F)ccc43)CC2)no1,-,-,-,-,-,-,.
COc1cccc(/C=C2/Sc3ccc(C(=O)NC4CC4)cc3NC2=O)c1,.,.,.,.,.,-,.
O=C(C1=C(O)C(=O)N(CCOCCO)C1c1cccc([N+](=O)[O-])c1)c1cccs1 (stereo not drawn),-,-,-,-,-,5.0,-
COc1ccc(-n2c(/C=C(\C)O)nc(=O)c3c(C)cc(C)nc32)cc1,-,-,-,-,-,5.8,-
S=c1[nH]nc(-c2ccccc2)n1/N=C/C=C/c1ccco1,-,-,-,-,-,5.7,6.2
O=C1NC(N2CCOCC2)=N/C1=C/c1ccc2c(c1)OCO2,-,-,-,-,-,4.9,-
Cc1cc(N2CCN(CC(C)(C)O)C[C@H]2C)ccc1N1CCN(CC(C)(C)O)[C@@H](C)C1,.,.,.,.,.,-,.
Nc1ccccc1C(=O)N=Nc1[nH]c(N)c2ccccc12,-,-,-,-,-,5.4,-
COC(=O)C1=C(C)N(Cc2ccccc2C(F)(F)F)C(=NCc2ccc3c(c2)OCO3)NC1c1cccc(Cl)c1 (stereo not drawn),.,.,.,.,.,-,.
